# Laboratory results as given in ChEMBL document CHEMBL4433207, “Novel Isoxazole Derivatives with Potent FXR Agonistic Activity Prevent Acetaminophen-Induced Liver Injury” (ACS Med Chem Lett, 2019).
# Activity calls are given as the source filed them. The calls are words filed in the database; no cut-off is given here.
# Assays:
# [1] = target: T1, G-protein coupled bile acid receptor 1 (Homo sapiens) (UniProt Q8TDU6); assay: Agonist activity at human GPBAR1 expressed in HEK293T cells at 10 uM after 18 hrs by cAMP response element driven luciferase reporter gene assay; assay type: functional, cell-based
# T1 sequence (whole entry): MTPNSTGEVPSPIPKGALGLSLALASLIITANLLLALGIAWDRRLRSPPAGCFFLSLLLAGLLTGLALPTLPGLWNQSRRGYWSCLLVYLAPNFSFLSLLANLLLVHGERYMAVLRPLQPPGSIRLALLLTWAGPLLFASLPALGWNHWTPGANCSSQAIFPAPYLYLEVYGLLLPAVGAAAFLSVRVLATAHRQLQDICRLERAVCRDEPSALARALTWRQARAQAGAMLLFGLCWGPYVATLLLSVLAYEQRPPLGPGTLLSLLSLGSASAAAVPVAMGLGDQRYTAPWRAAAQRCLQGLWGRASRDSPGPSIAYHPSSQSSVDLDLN
# [2] = system: Mus musculus; assay: Hepatoprotective activity against APAP-induced acute liver injury in C57BL/6N mouse assessed as increase in APAP metabolism by measuring increase in APAP-glucuronide level at 30 mg/kg, po administered 45 min after APAP challenge by LC-MS/MS analysis; assay type: functional, organism-based
# Method in brief: (§1)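 C57Bl6 mice given a single 500 mg/kg APAP dose, with test agent at 30 mg/kg; surviving mice sacrificed 24 h later, blood and liver collected. Endpoints: serum AST/ALT, liver H&E histology, hepatic Ugt1a1/Ugt2b1/Sult1a1 mRNA, hepatic GSH, SOD activity and MDA, and plasma APAP, APAP-glucuronide and APAP-sulfate by LC–MS/MS. Mean ± SEM, 5–8 animals per group.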
# [3] = system: Mus musculus; assay: Hepatoprotective activity against APAP-induced acute liver injury in C57BL/6N mouse assessed as upregulation of UGT1A1 mRNA levels at 30 mg/kg, po administered 45 mins after APAP challenge; assay type: functional, organism-based; method in brief: as §1
# [4] = target: T2, Oxysterols receptor LXR-alpha (Homo sapiens) (UniProt Q13133); assay: Transactivation of Gal4-fused LXRalpha LBD (unknown origin) expressed in HepG2 cells at 10 uM after 18 hrs by dual-glo luciferase assay; assay type: cell-based
# T2 sequence (whole entry): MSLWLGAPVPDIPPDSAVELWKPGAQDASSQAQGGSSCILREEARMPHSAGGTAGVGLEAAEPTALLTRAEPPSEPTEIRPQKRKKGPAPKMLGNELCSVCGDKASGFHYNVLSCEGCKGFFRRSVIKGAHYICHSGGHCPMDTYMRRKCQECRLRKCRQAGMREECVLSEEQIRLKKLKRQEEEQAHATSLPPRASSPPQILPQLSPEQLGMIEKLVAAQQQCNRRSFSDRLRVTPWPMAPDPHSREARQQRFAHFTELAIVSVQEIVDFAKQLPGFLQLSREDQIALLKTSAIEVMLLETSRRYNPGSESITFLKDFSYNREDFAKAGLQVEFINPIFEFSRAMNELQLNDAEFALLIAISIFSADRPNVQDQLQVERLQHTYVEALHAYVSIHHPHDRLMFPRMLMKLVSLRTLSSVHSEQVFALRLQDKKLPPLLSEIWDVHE
# [5] = system: Mus musculus; assay: Hepatoprotective activity against APAP-induced acute liver injury in C57BL/6N mouse assessed as reduction in lipid peroxidation by measuring MDA levels at 30 mg/kg, po administered 45 mins after APAP challenge; assay type: functional, organism-based; method in brief: as §1
# [6] = system: Mus musculus; assay: Hepatoprotective activity against APAP-induced acute liver injury in C57BL/6N mouse assessed as reduction in plasma ALT levels at 30 mg/kg, po administered 45 mins after APAP challenge; assay type: functional, organism-based; method in brief: as §1
# [7] = system: Mus musculus; assay: Hepatoprotective activity against APAP-induced acute liver injury in C57BL/6N mouse assessed as upregulation of UGT2B1 mRNA levels at 30 mg/kg, po administered 45 mins after APAP challenge; assay type: functional, organism-based; method in brief: as §1
# [8] = system: Mus musculus; assay: Hepatoprotective activity against APAP-induced acute liver injury in C57BL/6N mouse assessed as upregulation of SULT1A1 mRNA levels at 30 mg/kg, po administered 45 mins after APAP challenge; assay type: functional, organism-based; method in brief: as §1
# [9] = system: Mus musculus; assay: Hepatoprotective activity against APAP-induced acute liver injury in C57BL/6N mouse assessed as APAP plasma concentration at 30 mg/kg, po administered 45 min after APAP challenge by LC-MS/MS analysis (reference value: 1000 nM); assay type: functional, organism-based; method in brief: as §1
# [10] = system: Mus musculus; assay: Hepatoprotective activity against APAP-induced acute liver injury in C57BL/6N mouse assessed as reduction in plasma AST levels at 30 mg/kg, po administered 45 mins after APAP challenge; assay type: functional, organism-based; method in brief: as §1
# [11] = system: Mus musculus; assay: Hepatoprotective activity against APAP-induced acute liver injury in C57BL/6N mouse assessed as increase in SOD levels at 30 mg/kg, po administered 45 mins after APAP challenge; assay type: functional, organism-based; method in brief: as §1
# [12] = target: T3, Oxysterols receptor LXR-beta (Homo sapiens) (UniProt P55055); assay: Transactivation of Gal4-fused LXRbeta LBD (unknown origin) expressed in HepG2 cells at 10 uM after 18 hrs by dual-glo luciferase assay; assay type: cell-based
# T3 sequence (whole entry): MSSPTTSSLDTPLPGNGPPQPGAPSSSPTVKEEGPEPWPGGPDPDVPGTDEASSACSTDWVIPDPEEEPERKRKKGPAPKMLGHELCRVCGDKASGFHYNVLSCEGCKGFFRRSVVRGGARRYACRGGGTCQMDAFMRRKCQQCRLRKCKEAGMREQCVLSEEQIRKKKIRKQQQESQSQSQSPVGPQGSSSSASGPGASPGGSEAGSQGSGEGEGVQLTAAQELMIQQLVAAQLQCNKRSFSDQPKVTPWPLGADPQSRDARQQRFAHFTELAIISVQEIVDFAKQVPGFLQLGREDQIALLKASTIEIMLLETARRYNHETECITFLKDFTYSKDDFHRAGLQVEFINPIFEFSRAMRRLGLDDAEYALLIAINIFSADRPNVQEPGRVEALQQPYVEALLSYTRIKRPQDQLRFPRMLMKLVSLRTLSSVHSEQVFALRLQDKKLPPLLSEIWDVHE
# [13] = system: Mus musculus; assay: In-vivo agonist activity at FXR in C57BL/6N N mouse assessed as upregulation of SHP mRNA level at 10 mg/kg, po dosed daily via gavage for 3 days by RT-PCR analysis; assay type: functional, organism-based
# Method in brief: (§2)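 Mice dosed 10 mg/kg daily for 3 days, by gavage or i.p. Total liver RNA analysed by quantitative real-time PCR for SHP or BSEP mRNA, normalized to GAPDH mRNA; mean ± SEM of four mice per group.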
# [14] = system: Mus musculus; assay: In-vivo agonist activity at FXR in C57BL/6N N mouse assessed as upregulation of BSEP mRNA level at 10 mg/kg, ip dosed daily […] for 3 days by RT-PCR analysis; assay type: functional, organism-based; method in brief: as §2
# [15] = system: Mus musculus; assay: Hepatoprotective activity against APAP-induced acute liver injury in C57BL/6N mouse assessed as reduction in liver necrosis at 30 mg/kg, po administered 45 mins after APAP challenge by H and E staining based microscopic method; assay type: functional, organism-based; method in brief: as §1
# [16] = system: Mus musculus; assay: In-vivo agonist activity at FXR in C57BL/6N N mouse assessed as upregulation of SHP mRNA level at 10 mg/kg, ip dosed daily […] for 3 days by RT-PCR analysis; assay type: functional, organism-based; method in brief: as §2
# [17] = target: T4, Peroxisome proliferator-activated receptor gamma (Homo sapiens) (UniProt P37231); assay: Transactivation of Gal4-fused PPARgamma LBD (unknown origin) expressed in HepG2 cells at 10 uM after 18 hrs by dual-glo luciferase assay; assay type: cell-based
# T4 sequence (whole entry): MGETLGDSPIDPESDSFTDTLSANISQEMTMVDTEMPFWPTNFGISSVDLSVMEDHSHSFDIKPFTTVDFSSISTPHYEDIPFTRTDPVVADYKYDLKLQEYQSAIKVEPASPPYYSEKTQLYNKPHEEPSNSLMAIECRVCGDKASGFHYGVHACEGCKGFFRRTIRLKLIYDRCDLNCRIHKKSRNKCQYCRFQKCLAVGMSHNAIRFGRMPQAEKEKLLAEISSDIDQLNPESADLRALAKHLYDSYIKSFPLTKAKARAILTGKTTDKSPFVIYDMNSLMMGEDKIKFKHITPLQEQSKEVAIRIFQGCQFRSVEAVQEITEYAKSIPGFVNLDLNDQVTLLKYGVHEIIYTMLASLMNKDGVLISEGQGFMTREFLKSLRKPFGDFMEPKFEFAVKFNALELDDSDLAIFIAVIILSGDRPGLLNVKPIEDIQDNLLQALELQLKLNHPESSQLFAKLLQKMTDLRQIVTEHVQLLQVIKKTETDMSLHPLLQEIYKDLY
# [18] = system: Mus musculus; assay: In-vivo agonist activity at FXR in C57BL/6N N mouse assessed as upregulation of BSEP mRNA level at 10 mg/kg, po dosed daily via gavage for 3 days by RT-PCR analysis; assay type: functional, organism-based; method in brief: as §2
# [19] = system: Mus musculus; assay: Hepatoprotective activity against APAP-induced acute liver injury in C57BL/6N mouse assessed as increase in APAP metabolism by measuring increase in APAP-sulfate level at 30 mg/kg, po administered 45 min after APAP challenge by LC-MS/MS analysis; assay type: functional, organism-based; method in brief: as §1
# [20] = system: Mus musculus; assay: Hepatoprotective activity against APAP-induced acute liver injury in C57BL/6N mouse assessed as increase in GSH levels at 30 mg/kg, po administered 45 mins after APAP challenge; assay type: functional, organism-based; method in brief: as §1
# [21] = Half life in rat liver microsomes at 1 uM up to 40 mins by LC-MS/MS method
# [22] = Metabolic stability in rat liver microsomes assessed as compound remaining at 1 uM up to 40 mins by LC-MS/MS method relative to control
# [23] = Aqueous solubility of compound in phosphate buffer at pH 7.4//MeOH after 24 hrs by LC-MS/MS method; assay type: physicochemical
# [24] = Intrinsic clearance in rat liver microsomes at 1 uM up to 40 mins by LC-MS/MS method; details: read-out: CLH
compound,measurement,setting,value
CC(C)c1onc(-c2c(Cl)cccc2Cl)c1COc1ccc(S(C)(=O)=O)cc1,Activity,[1],inactive
CC(C)c1onc(-c2c(Cl)cccc2Cl)c1COc1ccccc1,Activity,[1],inactive
CC(C)c1onc(-c2c(Cl)cccc2Cl)c1COc1ccc(C#N)cc1,Activity,[1],inactive
CC(C)c1onc(-c2c(Cl)cccc2Cl)c1COc1ccc(COc2ccc(C(=O)O)cc2)cc1,Activity,[2],Active
same,Activity,[3],Active
same,Activity,[4],inactive
same,Activity,[5],Active
same,Activity,[6],Active
same,Activity,[7],Active
same,Activity,[8],Active
same,Cp,[9],615 nM
same,Activity,[10],Active
same,Activity,[11],Active
same,Activity,[12],inactive
same,Activity,[1],inactive
same,Activity,[13],Active
same,Activity,[14],Active
same,Activity,[15],Active
same,Activity,[16],Active
same,Activity,[17],inactive
same,Activity,[18],Active
same,Activity,[19],Active
same,Activity,[20],Active
COC(=O)c1ccc(OCc2ccc(OCc3c(-c4c(Cl)cccc4Cl)noc3C(C)C)cc2)cc1,Activity,[1],inactive
CC(C)c1onc(-c2c(Cl)cccc2Cl)c1COc1ccc(-c2cccc(C(=O)O)c2)cc1,Activity,[1],inactive
COC(=O)c1cccc(OCc2ccc(OCc3c(-c4c(Cl)cccc4Cl)noc3C(C)C)cc2)c1,Activity,[1],inactive
CC[C@H]1[C@@H](O)[C@@H]2[C@H](CC[C@]3(C)[C@@H]([C@H](C)CCC(=O)O)CC[C@@H]23)[C@@]2(C)CC[C@@H](O)C[C@@H]12 [OBETICHOLIC ACID],half-life at 1 µM,[21],21 min
same,"remaining at 40 min, 1 µM",[22],27%
same,solubility at 24 h,[23],> 200 µM
same,microsomal CLint at 1 µM,[24],109 µL/min/mg
CC(C)c1onc(-c2c(Cl)cccc2Cl)c1COc1ccc(C(=O)O)cc1,Activity,[1],inactive
CC(C)c1onc(-c2c(Cl)cccc2Cl)c1COc1ccc(/C=C/c2cccc(C(=O)O)c2)c(Cl)c1,Activity,[6],Active
same,Activity,[10],Active
same,half-life at 1 µM,[21],41 min
same,"remaining at 40 min, 1 µM",[22],48%
same,solubility at 24 h,[23],152 µM
same,microsomal CLint at 1 µM,[24],56 µL/min/mg
COC(=O)c1cccc(-c2ccc(OCc3c(-c4c(Cl)cccc4Cl)noc3C(C)C)cc2)c1,Activity,[1],inactive
CC(C)c1onc(-c2c(Cl)cccc2Cl)c1COc1ccc(COc2ccc(CO)cc2)cc1,Activity,[1],inactive
CC(C)c1onc(-c2c(Cl)cccc2Cl)c1COc1cccc(C(=O)O)c1,Activity,[1],inactive
COC(=O)c1ccc(OCc2c(-c3c(Cl)cccc3Cl)noc2C(C)C)cc1,Activity,[1],inactive
COC(=O)c1cccc(OCc2c(-c3c(Cl)cccc3Cl)noc2C(C)C)c1,Activity,[1],inactive
CC(C)c1onc(-c2c(Cl)cccc2Cl)c1COc1ccc(COc2cccc(CO)c2)cc1,Activity,[1],inactive
CC(C)c1onc(-c2c(Cl)cccc2Cl)c1COc1ccc(COc2cccc(C(=O)O)c2)cc1,Activity,[4],inactive
same,Activity,[12],inactive
same,Activity,[1],inactive
same,Activity,[17],inactive
CC(C)c1onc(-c2c(Cl)cccc2Cl)c1COc1cccc(C#N)c1,Activity,[1],inactive
CC(C)c1onc(-c2c(Cl)cccc2Cl)c1COc1ccc(CO)cc1,Activity,[1],inactive
CC(C)c1onc(-c2c(Cl)cccc2Cl)c1COc1ccc(COc2cccc(C#N)c2)cc1,Activity,[1],inactive
CC(C)c1onc(-c2c(Cl)cccc2Cl)c1COc1cccc(CO)c1,Activity,[1],inactive
CC(C)c1onc(-c2c(Cl)cccc2Cl)c1COc1ccc(COc2ccc(C#N)cc2)cc1,Activity,[1],inactive
CC(C)c1onc(-c2c(Cl)cccc2Cl)c1COc1ccc(-c2cccc(CO)c2)cc1,Activity,[1],inactive
